The nature of data set [1]: Cytotoxicity against mouse CFU-GM cells by disk diffusion soft agar colony formation assay. The format is cell-based. In short, it runs like this:
(§1)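 Cell-based soft agar disk diffusion assay, applied to extracts, partition fractions and pure compounds. Read-out is the inhibition zone in zone units. The panel covers solid tumour cells (Colon 38, Colon H116, Lung H125), leukaemia cells (L1210, CEM) and normal CFU-GM. A sample counts as solid-tumour selective when the solid tumour zone exceeds the leukaemia or normal cell zone by more than 250 units.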
Background: A growth-free zone around the sample is the usual read-out of agar diffusion tests.

In a further data set the test system is CCRF-CEM. Kind of data set: Cytotoxicity against human CEM cells by disk diffusion soft agar colony formation assay. The format is cell-based. In short, it runs like this: as §1
The next data set deals with MC-38. Kind of data set: Cytotoxicity against mouse C38 cells by disk diffusion soft agar colony formation assay. The format is functional. In short, it runs like this: as §1
Data set [2] is described as follows: Cytotoxicity against human H116 cells by disk diffusion soft agar colony formation assay. The format is functional. In short, it runs like this:
as §1

A short description of data set [3]: Cytotoxicity against human H125 cells by disk diffusion soft agar colony formation assay. The format is functional. In short, it runs like this: as §1
The test system of the next data set is L1210. Kind of data set: Cytotoxicity against mouse L1210 cells by disk diffusion soft agar colony formation assay. The data set is classed as functional. In short, it runs like this: as §1
The nature of data set [4]: Cytotoxicity against human CFU-GM cells by disk diffusion soft agar colony formation assay. The data set is classed as cell-based. In short, it runs like this:
as §1

For a further data set, the system named is Enterococcus durans. The experiment in a line: Antibacterial activity against Enterococcus durans. The data set is classed as functional.
In data set [5] the test system is Staphylococcus epidermidis. Kind of data set: Antibacterial activity against Staphylococcus epidermidis. The format is functional.

Each structure is given as a SMILES string. Converted amounts (≈) assume the structure as drawn. Starred links: 1 amine or outer side, 2 acyl side, 3 side chain; linkers in the order of their positions; H or OH if unused. Non-standard residues stand in square brackets, D forms with d. Residues, ends and D or L forms follow the SMILES beside them. X1 = CC(C)(O)[C@H](O[*:1])C(=O)[*:2]; dNMeF = CN[C@H](Cc1ccccc1)C(=O)O; Hica(2S) = CC(C)C[C@H](O)C(=O)O; Hiv = CC(C)[C@H](O)C(=O)O; NMeA = CN[C@@H](C)C(=O)O

`C[C@H]1CCC/C=C/[C@@H]2C[C@H](O)C[C@H]2[C@H](O)/C=C/C(=O)O1` [BREFELDIN A]: the Activity result in data set [1] is recorded as “Not Active”; in the data set on CCRF-CEM it was 0 Zone units; in the data set on MC-38, 150 Zone units; in data set [2], 900 Zone units; in data set [3], 600 Zone units; in the data set on L1210, 0 Zone units. In data set [4], the Activity was 1000 Zone units.

Consider `CC(C)C[C@@H]1OC(=O)[C@H](C)NC(=O)[C@H](C(C)(C)O)OC(=O)[C@H](C)N(C)C(=O)[C@@H](C)NC(=O)[C@@H](Cc2ccccc2)N(C)C1=O` [GUANGOMIDE A] (cyclo(A[Hica(2S)][dNMeF][dA][NMeA][X1])), for which the minimum inhibitory concentration (MIC) (in the data set on Enterococcus durans; in data set [5]) was 100 µg/mL (≈ 162 µM) in each case. The Activity entry is “Not Active” in [1]; 0 Zone units with MC-38; 50 Zone units in data set [2]; 0 Zone units in data set [3]; 0 Zone units in the data set with L1210; “Not Active” in data set [4].

For the compound `CC(C)C[C@@H]1OC(=O)[C@H](C)NC(=O)[C@H](C(C)C)OC(=O)[C@H](C)N(C)C(=O)[C@@H](C)NC(=O)[C@@H](Cc2ccccc2)N(C)C1=O` [GUANGOMIDE B] (cyclo(A[Hica(2S)][dNMeF][dA][NMeA][Hiv])), the MIC (with Enterococcus durans; in data set [5]) was 100 µg/mL (≈ 166 µM) throughout.

What is called MIC is the smallest concentration in the dilution series that meets the test's criterion for growth inhibition.

The values are drawn from ChEMBL document CHEMBL1158099, “A chemical study of cyclic depsipeptides produced by a sponge-derived fungus” (J Nat Prod, 2006).
